Laboratory results reported in ChEMBL document CHEMBL4765235, “Discovery of N-[Bis(4-methoxyphenyl)methyl]-4-hydroxy-2-(pyridazin-3-yl)pyrimidine-5-carboxamide (MK-8617), an Orally Active Pan-Inhibitor of Hypoxia-Inducible Factor Prolyl Hydroxylase 1-3 (HIF PHD1-3) for the Treatment of Anemia” (J Med Chem, 2016).
pIC50: −log10 of the molar value. Active and inactive are the calls of the source. No cut-off for these calls is given here.

Assays:
[1] = Volume of distribution at steady state in rhesus monkey at 1 mg/kg, po or 0.5 mg/kg, iv; type: ADME, organism-based, Macaca mulatta; conditions: in vivo, read-out: Vdss
Summary of the method: (§1)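 Dog and rhesus monkey dosed 1 mg/kg po and 0.5 mg/kg iv. The iv vehicle was PEG200:12%HPCD:water (30:12:58 v/v/v); the po vehicle was Imwitor:Tween (1:1 w/w). Clearance was measured in plasma. Protein binding was measured in 100% serum.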

[2] = Cmax in rhesus monkey at 1 mg/kg, po or 0.5 mg/kg, iv; type: ADME, organism-based, Macaca mulatta; design: dose 1 mg/kg; conditions: in vivo
Summary of the method: (§2)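 Single-dose PK at 1 mg/kg po and 0.5 mg/kg iv. Mouse clearance is from blood; dog and rhesus clearance is from plasma. Mouse vehicle, both routes: DMSO:PEG400:water (5:40:55, v/v/v). Dog and monkey iv vehicle: PEG200:12%HPCD:water (30:12:58 v/v/v). Dog and monkey po vehicle: Imwitor:Tween (1:1 w/w).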

[3] = Cmax in C57BL/6J mouse at 1 mg/kg, po or 0.5 mg/kg, iv; type: ADME, organism-based; design: dose 1 mg/kg; conditions: in vivo; summary of the method: as §2
Mus musculus = species on record: Mus musculus; conditions: C57BL/6, dose 5-15 mg/kg, time 2.0 day
[4] = Drug metabolism in dog liver microsomes assessed as O-demethylated metabolite formation; type: ADME, Canis lupus familiaris, Microsome
Prolyl hydroxylase EGLN2 = Prolyl hydroxylase EGLN2 (Homo sapiens, UniProt Q96KS0); assay: Inhibition of FLAG-tagged full-length HIF-PHD1 (unknown origin) expressed in baculovirus infected Sf9 cells using 2-oxoglutarate and HIF1alpha biotinyl-DLDLEMLAPYIPMDDDFQL as peptide substrates preincubated for 30 mins followed by substrate addition and measured after 2 hrs by LANCE assay
[5] = Drug metabolism in human liver microsomes assessed as O-demethylated metabolite formation; type: ADME, Microsome
[6] = Drug metabolism in fasted bile-duct cannulated Sprague-Dawley rat bile assessed as oxidation of parent compound causing metabolite formation at 5 mg/kg, po using [3H]-labeled compound measured after 48 hrs; type: ADME, organism-based; conditions: in vivo
[7] = In vivo inhibition of HIF-PHD2 in C57BL/6 mouse assessed as serum erythropoietin level at 15 mg/kg, iv measured after 4 hrs; type: functional
Summary of the method: (§3)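 Mouse pharmacodynamic EPO assay (MoPED). Compound dosed iv; serum EPO measured 4 hr after dosing and reported in pg/mL. Minimum effective dose is the lowest dose giving EPO elevation.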

[8] = Half life in C57BL/6J mouse at 1 mg/kg, po or 0.5 mg/kg, iv; type: ADME, organism-based; conditions: in vivo; summary of the method: as §2
Cytochrome P450 2D6 = Cytochrome P450 2D6 (Homo sapiens, UniProt P10635); assay: Inhibition of CYP2D6 (unknown origin); type: ADME
[9] = In vivo inhibition of HIF-PHD2 in C57BL/6 mouse assessed as serum erythropoietin level at 1.5 mg/kg, iv measured after 4 hrs; type: functional; summary of the method: as §3
Cytochrome P450 2C19 = Cytochrome P450 2C19 (Homo sapiens, UniProt P33261); assay: Inhibition of CYP2C19 (unknown origin); type: ADME
[10] = Protein binding in rhesus monkey plasma assessed as unbound fraction at 1 mg/kg, po or 0.5 mg/kg, iv; type: ADME, organism-based, Macaca mulatta; conditions: read-out: PPB
Cytochrome P450 1A2 = biological target: T1, Cytochrome P450 1A2 (Homo sapiens, UniProt P05177); assay: Inhibition of CYP1A2 (unknown origin); type: ADME
T1 sequence (P05177 whole entry): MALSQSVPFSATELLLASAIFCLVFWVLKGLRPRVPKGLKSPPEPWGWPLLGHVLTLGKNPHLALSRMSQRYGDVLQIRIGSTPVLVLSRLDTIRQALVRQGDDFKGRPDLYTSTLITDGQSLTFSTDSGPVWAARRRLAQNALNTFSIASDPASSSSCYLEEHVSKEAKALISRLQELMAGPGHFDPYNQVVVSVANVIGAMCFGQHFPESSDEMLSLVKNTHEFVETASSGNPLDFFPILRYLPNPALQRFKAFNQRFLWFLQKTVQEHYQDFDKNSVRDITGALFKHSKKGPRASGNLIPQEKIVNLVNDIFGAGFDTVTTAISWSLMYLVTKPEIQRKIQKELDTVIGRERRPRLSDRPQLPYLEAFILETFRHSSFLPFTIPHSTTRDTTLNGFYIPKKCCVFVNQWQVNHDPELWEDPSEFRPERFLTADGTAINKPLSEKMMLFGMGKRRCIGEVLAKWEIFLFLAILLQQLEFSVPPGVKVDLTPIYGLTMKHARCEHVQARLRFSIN

[11] = Metabolic stability in dog liver microsomes assessed as metabolic turnover at 10 uM measured after 60 mins in presence of NADPH; type: ADME, Canis lupus familiaris, Microsome; conditions: read-out: Drug metabolism
Summary of the method: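 Tritiated compound incubated with liver microsomes with NADPH added; metabolic turnover monitored.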

[12] = Drug metabolism in fasted bile-duct cannulated Sprague-Dawley rat urine assessed as oxidation of parent compound causing metabolite formation at 5 mg/kg, po using [3H]-labeled compound measured after 48 hrs; type: ADME, organism-based; conditions: in vivo
[13] = Drug recovery in fasted bile-duct cannulated Sprague-Dawley rat feces at 5 mg/kg, po using [3H]-labeled compound measured after 48 hrs; type: ADME, organism-based; conditions: in vivo
[14] = Oral bioavailability in rhesus monkey at 1 mg/kg; type: ADME, organism-based, Macaca mulatta; conditions: in vivo; summary of the method: as §1
[15] = In vivo inhibition of HIF-PHD2 in C57BL/6 mouse assessed as serum erythropoietin level at 100 mg/kg, iv measured after 4 hrs; type: functional; summary of the method: as §3
[16] = Half life in dog at 1 mg/kg, po or 0.5 mg/kg, iv; type: ADME, organism-based, Canis lupus familiaris; conditions: in vivo; summary of the method: as §2
[17] = In vivo inhibition of HIF-PHD2 in C57BL/6 mouse assessed as serum erythropoietin level at 50 mg/kg, iv measured after 4 hrs; type: functional; summary of the method: as §3
[18] = In vivo inhibition of HIF-PHD2 in iv dosed C57BL/6 mouse assessed as minimum effective dose causing increase in serum erythropoietin levels measured after 4 hrs; type: functional; conditions: C57BL/6, iv, read-out: MED; summary of the method: as §3
[19] = Protein binding in rat plasma assessed as unbound fraction at 2 mg/kg, po or 1 mg/kg, iv; type: ADME, organism-based; conditions: read-out: PPB
[20] = Plasma clearance in rat at 2 mg/kg, po or 1 mg/kg, iv; type: ADME, organism-based
[21] = Drug recovery in fasted bile-duct cannulated Sprague-Dawley rat bile assessed as metabolically unchanged parent compound at 5 mg/kg, po using [3H]-labeled compound measured after 48 hrs; type: ADME, organism-based; conditions: in vivo
[22] = Metabolic stability in monkey liver microsomes assessed as metabolic turnover at 10 uM measured after 60 mins in presence of NADPH; type: ADME, Macaca mulatta, Microsome; conditions: rhesus monkey, read-out: Drug metabolism
Summary of the method: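 Tritiated compound incubated with rat or monkey liver microsomes supplemented with NADPH; metabolic turnover monitored.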

[23] = Cmax in dog at 1 mg/kg, po or 0.5 mg/kg, iv; type: ADME, organism-based, Canis lupus familiaris; design: dose 1 mg/kg; conditions: in vivo; summary of the method: as §2
[24] = Drug recovery in fasted bile-duct cannulated Sprague-Dawley rat feces assessed as metabolically unchanged parent compound by measuring radioactivity at 5 mg/kg, po using [3H]-labeled compound measured after 48 hrs; type: ADME, organism-based; conditions: in vivo
[25] = In vivo inhibition of HIF-PHD2 in C57BL/6 mouse assessed as serum erythropoietin level at 5 mg/kg, iv measured after 4 hrs; type: functional; summary of the method: as §3
[26] = Volume of distribution at steady state in dog at 1 mg/kg, po or 0.5 mg/kg, iv; type: ADME, organism-based, Canis lupus familiaris; conditions: in vivo, read-out: Vdss; summary of the method: as §1

Chain of Cytochrome P450 2D6 (P10635 whole entry): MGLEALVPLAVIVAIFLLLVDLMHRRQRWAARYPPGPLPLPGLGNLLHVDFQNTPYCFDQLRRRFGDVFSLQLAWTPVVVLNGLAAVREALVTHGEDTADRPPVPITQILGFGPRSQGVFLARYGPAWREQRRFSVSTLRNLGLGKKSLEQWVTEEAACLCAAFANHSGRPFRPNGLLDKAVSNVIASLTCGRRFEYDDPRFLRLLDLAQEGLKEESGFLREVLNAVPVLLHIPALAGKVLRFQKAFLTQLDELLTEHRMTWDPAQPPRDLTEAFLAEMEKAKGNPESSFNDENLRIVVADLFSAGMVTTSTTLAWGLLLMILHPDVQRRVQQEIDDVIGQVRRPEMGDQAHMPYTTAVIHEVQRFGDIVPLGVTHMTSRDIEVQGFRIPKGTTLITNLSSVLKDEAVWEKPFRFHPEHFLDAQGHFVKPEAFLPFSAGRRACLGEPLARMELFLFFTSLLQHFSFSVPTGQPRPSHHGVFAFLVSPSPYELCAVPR
Chain of Prolyl hydroxylase EGLN2 (Q96KS0 whole entry): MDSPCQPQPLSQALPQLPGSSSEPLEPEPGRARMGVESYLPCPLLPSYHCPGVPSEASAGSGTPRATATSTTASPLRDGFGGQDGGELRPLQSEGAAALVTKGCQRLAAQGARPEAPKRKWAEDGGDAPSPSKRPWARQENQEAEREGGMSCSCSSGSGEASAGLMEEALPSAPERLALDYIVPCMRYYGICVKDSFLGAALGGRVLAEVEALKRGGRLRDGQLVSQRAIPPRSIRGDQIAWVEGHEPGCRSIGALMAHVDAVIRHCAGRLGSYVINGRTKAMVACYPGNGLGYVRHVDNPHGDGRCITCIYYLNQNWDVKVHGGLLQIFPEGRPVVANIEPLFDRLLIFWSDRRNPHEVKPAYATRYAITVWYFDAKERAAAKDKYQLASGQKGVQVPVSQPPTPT
Chain of Cytochrome P450 2C19 (P33261 whole entry): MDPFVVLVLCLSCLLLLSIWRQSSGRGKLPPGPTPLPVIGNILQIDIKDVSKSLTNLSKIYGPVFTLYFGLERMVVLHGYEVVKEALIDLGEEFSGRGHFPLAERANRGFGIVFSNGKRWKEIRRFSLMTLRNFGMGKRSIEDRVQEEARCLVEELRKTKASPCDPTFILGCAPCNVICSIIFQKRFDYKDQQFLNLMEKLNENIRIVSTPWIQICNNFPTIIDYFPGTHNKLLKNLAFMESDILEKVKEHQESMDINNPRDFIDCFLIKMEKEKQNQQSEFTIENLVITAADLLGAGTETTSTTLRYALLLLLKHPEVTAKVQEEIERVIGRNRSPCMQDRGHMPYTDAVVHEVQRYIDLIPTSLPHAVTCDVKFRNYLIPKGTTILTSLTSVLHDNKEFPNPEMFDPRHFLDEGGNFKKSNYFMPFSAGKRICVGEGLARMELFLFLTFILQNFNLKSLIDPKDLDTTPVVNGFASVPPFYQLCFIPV

Q: For `COc1ccc(C(NC(=O)c2cnc(-c3cccnn3)nc2O)c2ccc(OC)cc2)cc1`, which Vd [1] is on record?
A: 0.1 L/kg

Q: What about the Cmax [2] of the same compound?
A: 17 µM

Q: What about the Cmax [3] of the same compound?
A: 8.4 µM

Q: And the inhibition (Mus musculus)?
A: Active

Q: And the Drug metabolism [4]?
A: Metabolite_Detected

Q: What about the pIC50 (Prolyl hydroxylase EGLN2) of the same compound?
A: 9.00

Q: What about the Drug metabolism [5] of the same compound?
A: Metabolite_Detected

Q: What about the Drug metabolism [6] of the same compound?
A: Metabolite_Detected

Q: What about the Activity [7] of the same compound?
A: 12000 pg/mL

Q: And the half-life [8]?
A: 11 h

Q: What about the pIC50 (Cytochrome P450 2D6) of the same compound?
A: < 4.22

Q: And the Activity [9]?
A: 360 pg/mL

Q: And the pIC50 (Cytochrome P450 2C19)?
A: < 4.22

Q: What about the fraction unbound [10] of the same compound?
A: 0.005

Q: What about the pIC50 (Cytochrome P450 1A2) of the same compound?
A: < 4.22

Q: What about the metabolised at 1 h, 10 µM [11] of the same compound?
A: < 10%

Q: What about the Drug metabolism [12] of the same compound?
A: Metabolite_Detected

Q: What about the Drug recovery [13] of the same compound?
A: 39%

Q: And the bioavailability [14]?
A: 52%

Q: What about the Activity [15] of the same compound?
A: 27000 pg/mL

Q: What about the half-life [16] of the same compound?
A: 19 h

Q: And the Activity [17]?
A: 18000 pg/mL

Q: And the minimal effective dose [18]?
A: 1.5 mg/kg

Q: And the fraction unbound [19]?
A: 0.006

Q: And the clearance [20]?
A: 0.2 mL/min/kg

Q: And the Drug recovery [21]?
A: < 10%

Q: And the metabolised at 1 h, 10 µM [22]?
A: < 10%

Q: What about the Cmax [23] of the same compound?
A: 18 µM

Q: What about the Drug recovery [24] of the same compound?
A: 90%

Q: What about the Activity [25] of the same compound?
A: 6200 pg/mL

Q: What about the Vd [26] of the same compound?
A: 0.12 L/kg
